# Laboratory results from PubChem BioAssay AID651572 (The Scripps Research Institute Molecular Screening Center, 2012).
# Among all 360,000 compounds or so, about 950 (0.26%) were called active. The sample holds actives, similar compounds and a random draw of the others, so the mix is not that of the screen.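 Rule for the calls: active = inhibition above a per-plate limit, mean inhibition of low control wells plus 3 SD (cut at about 25% in these data); inactive = the rest.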
# Biological target: ADP-ribosylation factor GTPase-activating protein 1 (Rattus norvegicus) (UniProt Q62848)
# Test: blockers of ARFGAP1-stimulated ARF1 GTP hydrolysis – biochemical, fluorescence polarization, GDP tracer, primary screen (AID 651572)
# Conditions: GDP FP detection, at 16.5 µM, active compounds read high
# Procedure, shortened: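 Replicates: Single well per compound | Assay system: Truncated rat Arfgap1 GAP domain | Control set: No-Arfgap1 wells (100%) versus DMSO full-reaction wells (0%) | Times: Enzyme reaction 120 min at 25 °C after 20 min preincubation | Reagent: Human ARF1(Δ1-17)-GTP substrate | Measured by: Tracer-displacement fluorescence polarization with EDTA stop, 620/688 nm | Measure: Percent inhibition of Arfgap1-stimulated GTP hydrolysis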
# ADP-ribosylation factor GTPase-activating protein 1 (Rattus norvegicus), sequence (Q62848 1-136 limits assumed): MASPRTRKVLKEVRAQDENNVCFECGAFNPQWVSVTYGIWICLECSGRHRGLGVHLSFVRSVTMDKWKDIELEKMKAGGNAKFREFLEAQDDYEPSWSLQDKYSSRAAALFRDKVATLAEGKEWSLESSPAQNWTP
row,SMILES,inhibition
1,CC(=O)C1=C(C)N(Cc2ccccc2)C(=S)NC1c1cccc(Br)c1 (stereo not given),20.9% (inactive)
2,Clc1cccc2c1C1CC2CCN1Cc1ccccc1 (stereo not given),1.92% (inactive)
3,Nc1ccn([C@@H]2O[C@H](C(=O)N[C@H]3CCCCNC3=O)[C@@H](O)[C@H]2O)c(=O)n1,-7.26% (inactive)
4,Cc1cc(Br)cn2c(Cc3ccccc3C(F)(F)F)c(-c3ccc(C#N)cc3)nc12,-8.18% (inactive)
5,CCCN(CC(=O)Nc1ccccc1C)C(=O)c1ccc2[nH]c3c(c2c1)CC(C)CC3 (stereo not given),11.3% (inactive)
6,C=CCN1C(=O)N(Cc2ccccc2)c2ccccc2S1(=O)=O,-1.51% (inactive)
7,COc1ccccc1C(=O)N1O[C@]23C=C[C@]14C[C@@H](O)CC[C@]4(C)C2CC[C@]1(C)[C@@H]([C@H](C)/C=C/[C@H](C)C(C)C)CC[C@H]13 (stereo not given in full),-2.43% (inactive)
8,COCCNc1cc(-c2ccccc2)nc2cc(-c3cccc(F)c3)nn12,26.4% (active)
9,COc1ccc(CC(N)c2csc(NC(=O)Nc3ccc(C(C)C)cc3)n2)cc1 (stereo not given),16% (inactive)
10,O=C(O)Cn1cnc2c(NCc3ccccc3)ncnc21,-10.7% (inactive)
11,CN1C(=O)C2CC(O)C(SC3CC4C(=O)N(C)C(=O)C4CC3O)CC2C1=O (stereo not given),-0.39% (inactive)
12,Nc1nc2c(ncn2[C@@H]2O[C@H](C(=O)N[C@@H](Cc3ccccc3)C(=O)NCc3ccccc3)[C@@H](O)[C@H]2O)c(=O)[nH]1,-1.71% (inactive)
13,COc1ccc(CNC(=O)C2CCN(C(=O)c3ccco3)CC2)cc1,9.83% (inactive)
14,COc1ccc(NC(=O)c2ccccc2CC[N+](=O)[O-])cc1,-2.01% (inactive)
15,COC(=O)C1=C(C)N(Cc2ccc(F)cc2)C(=S)NC1c1cccc(Cl)c1 (stereo not given),0.22% (inactive)
16,Cc1ccc(-n2ncc3c2ncn2nc(-c4ccco4)nc32)c(C)c1,44.3% (active)
17,C[C@H](CO)N1C[C@H](C)[C@@H](CN(C)C(=O)Nc2ccccc2F)OCc2cn(nn2)CCCC1=O,5.05% (inactive)
18,COc1ccc(C)cc1NC(=O)CSc1ccc(Cl)cc1,-5.43% (inactive)
19,Cc1ccc2nc(N3C(=O)C(O)=C(C(=O)c4ccco4)C3c3cccc(O)c3)sc2c1 (stereo not given),28.5% (active)
20,COc1ccc(C(CNC(=O)c2cccc(S(=O)(=O)Nc3ccccc3Cl)c2)N2CCOCC2)cc1 (stereo not given),27% (active)
21,OC(COc1ccc(CN2CCSCC2)cc1)CN1CCCCC1 (stereo not given),-6.07% (inactive)
22,COC(=O)c1ccc(CN2C(=O)[C@]3(OCCC=C[C@H]3C)c3c(Br)cccc32)cc1,13.2% (inactive)

row,SMILES,inhibition
1,Cc1nnc(SCCCn2c(N3CCCCC3)nc3c2c(=O)[nH]c(=O)n3C)s1,-8.33% (inactive)
2,Cc1[nH]c2ccccc2c1CC(=O)Nc1ccc(Nc2cccnc2)c(-c2cccc(Cl)c2)c1,16.8% (inactive)
3,CC(=O)C1=C(C)N(Cc2ccc(Cl)cc2)C(=S)NC1c1ccc(F)cc1 (stereo not given),-8.75% (inactive)
4,C[C@H](O)[C@@H]1C(=O)N2CCc3c([nH]c4c(-c5ccc6c(c5)OCO6)cccc34)[C@@H]2C[C@@H]1N(C)C(=O)c1ccco1,1.71% (inactive)
5,Cc1ccc(C)c(CN2CCC(CNC(=O)C3CCCN(c4ncnc5c4nc4n5CCCCC4)C3)CC2)c1 (stereo not given),1.05% (inactive)
6,O=C(O)CCn1c(SCc2cc(=O)n3ccccc3n2)nc2ccsc2c1=O,9.88% (inactive)
7,COc1ccc(NC(=S)NCc2cccs2)c(OC)c1,7.24% (inactive)
8,Cc1cc(C)cc(NC(=O)C2CCCN(S(=O)(=O)c3ccc4[nH]c(=O)ccc4c3)C2)c1 (stereo not given),27.2% (active)
9,COC(=O)c1cc2c(c3c4cc(F)ccc4n(S(=O)(=O)c4ccccc4)c13)C(=O)N(Cc1ccccc1OC)C2,-6.31% (inactive)
10,CC(C)CCSc1ncnc2c1oc1nc3c(cc12)COC(C)(C)C3,28.1% (active)
11,CN1CCCCC(NC(=O)C(C)(C)C)C1=O (stereo not given),-2.4% (inactive)
12,Cc1ccc(NC(=O)c2ccc(Oc3ncccn3)cc2)cc1,25.6% (active)
13,CC1CCc2[nH]c3ccc(C(=O)N(C)CC(=O)Nc4cccc(F)c4)cc3c2C1 (stereo not given),28% (active)
14,CCCCCCCCN1C(=O)[C@@H](CC(=O)NCCCC)C[C@@]2(C(=O)OC)C1=C[C@H](C(C)(C)C)O[C@@H]2C,3.82% (inactive)
15,COC(=O)Cc1nnn2c1[C@H](C)[C@H](c1ccccc1[N+](=O)[O-])OCC2,4.46% (inactive)
16,CCOc1ccc(C(=O)Nc2cccc(SC)c2)cc1,2.92% (inactive)
17,CCOC(=O)c1ccc(Nc2cc3ccccc3c(=O)[nH]2)cc1,25.9% (active)
18,CCOC(=O)/C=C/c1ccccc1O,1.41% (inactive)
19,C[C@H]1[C@H](c2ccccc2)Oc2cc(Br)ccc2S(=O)(=O)N1Cc1cccc(F)c1,-1.97% (inactive)
20,O=C(O)c1ccc(COc2c(F)c(F)cc(F)c2F)o1,5.24% (inactive)
21,COC(=O)C1=C(C)N(Cc2ccccc2C(F)(F)F)C(=NCc2ccc(C(F)(F)F)cc2)NC1c1ccc(F)cc1 (stereo not given),16.5% (inactive)
22,Cc1cc(OC(=O)NCCc2ccc(F)cc2)ccc1F,17% (inactive)

row,SMILES,inhibition
1,COC(=O)[C@]12C[C@H](CC(=O)NCc3ccc(OC)c(OC)c3)C(=O)N(Cc3ccccc3)C1=C[C@H](C(C)C)O[C@@H]2C1CC1,1.55% (inactive)
2,COC(=O)[C@]1(Cc2ccccc2)NC=C(C(=O)c2ccccc2)[C@@H]1c1cccc(OC)c1,1.68% (inactive)
3,COc1ccc(C(CNC(=O)c2ccc(S(=O)(=O)Nc3ccccc3C)cc2)N2CCOCC2)cc1 (stereo not given),-2.87% (inactive)
4,C[C@@H]1CN([C@H](C)CO)C(=O)CCCn2cc(nn2)CO[C@H]1CN(C)C(=O)Nc1ccc(N2CCCCC2)cc1,-7.3% (inactive)
5,COC(=O)c1c(-c2ccc(OC)cc2)c2c(c3c4ccccc4n(S(=O)(=O)c4ccc(C)cc4)c13)C(=O)N(C)C2,2.2% (inactive)
6,C=CCN=C1NC(c2ccccc2)C(C(=O)OC)=C(C)N1Cc1ccc(C(F)(F)F)cc1 (stereo not given),7.52% (inactive)
7,COc1ccccc1Cc1c(-c2ccc(F)cc2)nc2ccc(C)cn12,4.94% (inactive)
8,COC(=O)C(C(=O)OC)c1ccccc1NS(=O)(=O)c1cccc2ccccc12,-11.2% (inactive)
9,COc1ccc(-n2nc3c(N4CCC(C(=O)NCc5ccccc5)CC4)nnc(C)c3c2C)cc1,26.9% (active)
10,O=C(NCc1ccccc1)c1ccc(CNc2c(N3CCCC3)c(=O)c2=O)cc1,-4.58% (inactive)
11,Cc1ccc(-n2ncc3c(=O)n(-c4ccc(C)c(C)c4)c(-c4ccco4)nc32)cc1,-1.3% (inactive)
12,CN(C)CCNC(=O)c1ccc(-c2cn3c(-c4ccc(Oc5ccccc5)cc4)cnc3cn2)cc1,40.4% (active)
13,Cn1c(=O)[nH]c(=O)c2c1nc(N1CCN(C(c3ccccc3)c3ccccc3)CC1)n2CCO,-3.12% (inactive)
14,COc1ccc(-c2csc(Nc3ccc(O)cc3)n2)cc1,24.8% (active)
15,CCSc1ccccc1C(=O)NCc1ccc(OC)cc1,-5.39% (inactive)
16,Nc1ccc(S(=O)(=O)Nc2nccc(/C=C/c3ccc(Br)s3)n2)cc1,33.6% (active)
17,COc1ccccc1OCc1nnc(SCC(N)=O)n1-c1ccccc1,3.32% (inactive)
18,CCc1ccc(C2=CC(=O)CC(C)(C)C2=O)cc1,5.54% (inactive)
19,O=C(NCc1ccccc1)[C@@H]1CCCN1C(=O)[C@H]1CCCN1C(=O)c1cccc(Cl)c1,9.96% (inactive)
20,O=C(NCc1ccccc1)[C@H]1CCCN1C(=O)[C@H]1CCCN1C(=O)c1cc(F)cc(F)c1,-2.81% (inactive)
21,CCCCCCCCN1C(=O)[C@@H](CC(=O)N2CCN(C(=O)OCC)CC2)C[C@@]2(C(=O)OC)C1=C[C@H](C1CCCC1)O[C@@H]2C,-12.9% (inactive)
22,NC(c1csc(NC(=O)Nc2cccc(C(F)(F)F)c2)n1)C1CCCCC1 (stereo not given),10.7% (inactive)

row,SMILES,inhibition
1,S=C(NCc1cccs1)Nc1ccc(Cl)cc1,28.2% (active)
2,CC1CCN(S(=O)(=O)c2ccc3[nH]c(=O)ccc3c2)CC1,-6.93% (inactive)
3,COCCCNC(=O)C[C@H]1C[C@@]2(C(=O)OC)C(=C[C@H](C(C)(C)C)O[C@@H]2C)N(Cc2ccc3c(c2)OCO3)C1=O,2.5% (inactive)
4,O=C(NS(=O)(=O)c1cccs1)[C@H]1O[C@@H](n2ccc(=O)[nH]c2=O)[C@H](O)[C@@H]1O,1.8% (inactive)
5,O=C1Nc2ccccc2C1=NN=Cc1ccco1,18.3% (inactive)
6,O=S1(=O)c2c(cccc2N2CCCCC2)O[C@H](COCc2ccccc2)CN1C1CC1,0.4% (inactive)
7,O=C(NCc1ccccc1)[C@H]1CCCN1C(=O)[C@H]1CCCN1C(=O)N1CCOCC1,-1.77% (inactive)
8,Cc1cc(S(=O)(=O)N2CCOCC2)ccc1OCC(=O)Nc1cccc(C(F)(F)F)c1,2.22% (inactive)
9,COCc1[nH]nc2c1C(c1ccccc1)N(c1ccccc1)C2=O (stereo not given),8.17% (inactive)
10,O=C(O)c1ccc(S(=O)(=O)N2CCOCC2)o1,-3.82% (inactive)
11,COc1cccc(CNc2ncc(-c3ccccc3)n2C)c1,-4.8% (inactive)
12,CC(C)[C@H]1COCCS(=O)(=O)N1Cc1ccccc1-c1cccc2c1sc1ccccc12,-9.36% (inactive)
13,CCOC(=O)N1CCN(C(=O)C[C@H]2C[C@@]3(C(=O)OC)C(=C[C@H](C4CCCC4)O[C@@H]3C)N(Cc3ccccc3)C2=O)CC1,-0.91% (inactive)
14,O=C(O)CCn1cc(/C=C/C(=O)c2ccc(Cl)cc2)c(-c2cccc(Br)c2)n1,26.5% (active)
15,C#CCNC(=O)C1=C[C@@H](c2ccccc2)[C@H](CCCO)[C@@H](OCC)O1,0.84% (inactive)
16,COc1ccc(-c2ccc3c(n2)CCCN3S(=O)(=O)c2ccc(C)cc2)cc1,-4.31% (inactive)
17,CCC(=O)Nc1ccc2c(c1)nc(CCN1CCN(c3ccccn3)CC1)n2C,-11.6% (inactive)
18,COC(=O)[C@H](CC(C)C)NS(=O)(=O)c1c(F)cccc1F,4.12% (inactive)
19,CCOC(=O)CNC(=O)N(C)[C@H]1C[C@H]2c3[nH]c4c(-c5ccc6c(c5)OCO6)cccc4c3CCN2C(=O)[C@H]1[C@H](C)O,-1.05% (inactive)
